Measurements reported in ChEMBL document CHEMBL1153110, “Optimization of (4,4-difluoro-1,2,3,4-tetrahydro-5H-1-benzazepine-5-ylidene)acetamide derivatives as arginine vasopressin V2 receptor agonists and discussion of their binding modes” (Bioorg Med Chem, 2009).

Columns and labels:
[1] = target: Vasopressin V1a/V2 (Homo sapiens) (UniProt P30518+P37288); test: Selectivity ratio of Ki for human vasopressin V1A receptor to Ki for human vasopressin V2 receptors
Vasopressin V2 receptor [2] = target: T1, Vasopressin V2 receptor (Homo sapiens, UniProt P30518); test: Intrinsic activity at human vasopressin V2 receptor expressed in CHO cells assessed as cAMP accumulation by HTRF assay relative to AVP; type: functional, cell-based
T1 sequence (P30518 whole entry): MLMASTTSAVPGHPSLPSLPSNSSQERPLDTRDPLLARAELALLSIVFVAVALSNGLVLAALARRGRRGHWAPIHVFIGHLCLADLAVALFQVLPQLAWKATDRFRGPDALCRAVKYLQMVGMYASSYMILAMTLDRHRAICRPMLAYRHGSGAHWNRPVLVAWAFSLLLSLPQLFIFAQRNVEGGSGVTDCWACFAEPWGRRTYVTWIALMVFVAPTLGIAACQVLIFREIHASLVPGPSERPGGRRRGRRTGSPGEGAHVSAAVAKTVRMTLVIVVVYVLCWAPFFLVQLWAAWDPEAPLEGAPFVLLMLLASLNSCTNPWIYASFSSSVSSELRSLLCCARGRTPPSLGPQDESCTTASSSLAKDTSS
How it was run: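 Intrinsic activity was measured in the cAMP HTRF assay in human V2-CHO cells: 24 h serum-free, then 10 min at 37 °C with 1 mmol/L IBMX. It is the compound's maximal response as a percentage of the maximal AVP response (100%). Assays were run in triplicate.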

Rattus norvegicus = test: Antidiuretic activity in water-loaded po dosed Wistar rat assessed as decrease in urinary excretion administered 15 mins prior to water loading measured up to 4 hrs; type: functional; settings: Urine
How it was run: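 Male Wistar rats (200–300 g) were pre-screened for at least 70% excretion of an oral water load. They were deprived of feed and water and dosed orally without anesthesia. Distilled water (30 mL/kg po) was given 15 min later, and urine was collected in metabolic cages for 4 h (n = 3–6). Excretion was expressed as % of the loaded volume. ED50, the dose lowering excretion to 50%, came from linear regression.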

Vasopressin V2 receptor [3] = target: T1, Vasopressin V2 receptor; test: Displacement of [3H]vasopressin from human vasopressin V2 receptor expressed in CHO cells by microplate scintillation counting; type: cell-based
How it was run: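 Membranes came from human V2-expressing CHO cells: hypotonic lysis, then centrifugation at 1000g and 35,000g at 4 °C. They were incubated with [3H]vasopressin at 0.91 nmol/L final in 50 mmol/L Tris-HCl pH 7.4, filtered on GF/B and washed with ice-cold Tris buffer. Retained radioactivity was scintillation counted. Assays were run in triplicate.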

Vasopressin V1a receptor = Vasopressin V1a receptor (Homo sapiens, UniProt P37288); test: Displacement of [3H]vasopressin from human vasopressin V1A receptor expressed in CHO cells by microplate scintillation counting; type: cell-based
Sequence of Vasopressin V1a receptor (P37288 whole entry): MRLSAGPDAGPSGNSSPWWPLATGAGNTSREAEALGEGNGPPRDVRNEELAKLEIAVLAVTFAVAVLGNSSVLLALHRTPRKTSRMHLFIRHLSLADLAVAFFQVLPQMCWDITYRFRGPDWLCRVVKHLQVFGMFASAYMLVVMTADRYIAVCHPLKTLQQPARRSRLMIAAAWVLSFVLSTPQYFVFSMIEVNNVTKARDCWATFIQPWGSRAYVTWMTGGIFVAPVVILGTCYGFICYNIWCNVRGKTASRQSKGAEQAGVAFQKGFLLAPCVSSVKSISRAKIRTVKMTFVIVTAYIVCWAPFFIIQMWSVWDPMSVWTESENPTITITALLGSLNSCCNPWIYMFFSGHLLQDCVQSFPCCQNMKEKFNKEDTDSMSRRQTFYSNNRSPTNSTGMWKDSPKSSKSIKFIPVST

Vasopressin V2 receptor [4] = target: T1, Vasopressin V2 receptor; test: Agonist activity at human vasopressin V2 receptor expressed in CHO cells assessed as cAMP accumulation by HTRF assay; type: functional, cell-based
How it was run: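 CHO cells with human V2 receptor were grown to subconfluence and serum-starved for 24 h. They were then exposed to test compound for 10 min at 37 °C in α-MEM with 1 mmol/L IBMX and 0.1% BSA, and lysed in PBS with 0.2% Triton X-100. cAMP was read by HTRF. EC50 is the concentration giving 50% of the maximal AVP response. Triplicate.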

Sequence of Vasopressin V1a/V2 (Homo sapiens) (P30518 whole entry, looked up): as the sequence (P30518 whole entry) above
Sequence of Vasopressin V1a/V2 (Homo sapiens) (P37288 whole entry, looked up): as the sequence (P37288 whole entry) above

SMILES	Ratio Ki [1]	Intrinsic activity (Vasopressin V2 receptor [2]) [%]	ED50 (Rattus norvegicus) [mg/kg]	Ki (Vasopressin V2 receptor [3]) [nM]	Ki (Vasopressin V1a receptor) [nM]	EC50 (Vasopressin V2 receptor [4]) [nM]
Cc1ccn(-c2ccc(C(=O)N3CCC(F)(F)/C(=C\C(=O)NCCO)c4ccccc43)c(Cl)c2)n1	2.9	93.9	0.14	–	–	–
C[C@H]1CCN(c2ccc(C(=O)N3CCC(F)(F)/C(=C\C(=O)NCCO)c4ccccc43)c(C(F)(F)F)c2)C1	3.1	111	0.012	14	43	1
C[C@H]1CCN(c2ccc(C(=O)N3CCC(F)(F)/C(=C\C(=O)NCCO)c4ccccc43)c(Cl)c2)C1	1.2	109	–	14	17	0.98
Cc1ccn(-c2ccc(C(=O)N3CCC(F)(F)/C(=C\C(=O)NCCO)c4ccccc43)c(C(F)(F)F)c2)n1	2.2	115	0.2	78	170	2.4
C[C@@H]1CCN(c2ccc(C(=O)N3CCC(F)(F)/C(=C\C(=O)NCCO)c4ccccc43)c(C(F)(F)F)c2)C1	2.4	114	0.04	16	39	1
C[C@@H]1CCN(c2ccc(C(=O)N3CCC(F)(F)/C(=C\C(=O)NCCO)c4ccccc43)c(Cl)c2)C1	1	118	–	13	13	0.99
